Measurements published in ChEMBL document CHEMBL1828569, “Cyclopentane-1,3-dione: a novel isostere for the carboxylic acid functional group. Application to the design of potent thromboxane (A2) receptor antagonists” (J Med Chem, 2011).

Legend:
Thromboxane A2 receptor [1] = target: T1, Thromboxane A2 receptor (Mus musculus, UniProt P30987); assay: Antagonist activity at mouse prostanoid TP receptor expressed in QBI-HEK 293A cells assessed as inhibition of […]-induced increase in inositol monophosphate after 1 hr by time-resolved fluorescence assay; format: functional, cell-based, HEK293
T1 sequence (P30987 whole entry): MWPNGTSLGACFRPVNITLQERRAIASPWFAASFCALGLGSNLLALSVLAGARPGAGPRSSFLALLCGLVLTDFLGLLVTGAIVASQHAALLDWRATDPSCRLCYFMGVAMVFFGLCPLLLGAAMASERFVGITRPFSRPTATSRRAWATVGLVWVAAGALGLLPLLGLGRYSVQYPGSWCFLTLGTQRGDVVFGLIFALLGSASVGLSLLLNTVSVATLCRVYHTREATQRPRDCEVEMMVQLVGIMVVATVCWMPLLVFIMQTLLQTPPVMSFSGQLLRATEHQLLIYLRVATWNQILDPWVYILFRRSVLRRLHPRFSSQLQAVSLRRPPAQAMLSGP
Procedure, shortened: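 QBI-HEK 293A cells stably transfected with human or mouse TP receptor cDNA, seeded at 10 000 cells/well and grown 16 h at 37 °C. Cells were preincubated 15 min at 37 °C with antagonist at varying concentrations in Hepes-buffered saline containing 50 mM LiCl, pH 7.4. I-BOP was then added at 1.6 nM for 1 h. IP1 was measured by HTRF (Tb anti-IP1 cryptate/D2-IP1, 1 h at 25 °C) as the 665/620 nm ratio.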

Thromboxane A2 receptor [2] = target: T2, Thromboxane A2 receptor (Homo sapiens, UniProt P21731); assay: Displacement of [3H]SQ-29548 from human prostanoid TP receptor expressed in QBI-HEK 293A cells after 2 hrs by scintillation proximity assay; format: cell-based, HEK293
T2 sequence (P21731 whole entry): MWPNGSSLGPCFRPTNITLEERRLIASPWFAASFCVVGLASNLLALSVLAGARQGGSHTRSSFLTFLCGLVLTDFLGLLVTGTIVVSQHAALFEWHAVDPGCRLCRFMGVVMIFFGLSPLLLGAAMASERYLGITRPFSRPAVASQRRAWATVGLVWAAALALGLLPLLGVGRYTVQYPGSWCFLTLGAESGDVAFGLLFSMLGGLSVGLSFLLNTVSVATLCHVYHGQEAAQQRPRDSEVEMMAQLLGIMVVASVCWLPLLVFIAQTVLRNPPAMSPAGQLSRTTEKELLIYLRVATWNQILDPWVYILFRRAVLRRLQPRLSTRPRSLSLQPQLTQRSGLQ

Thromboxane A2 receptor [3] = target: T1, Thromboxane A2 receptor; assay: Displacement of [3H]SQ-29548 from mouse prostanoid TP receptor expressed in QBI-HEK 293A cells after 2 hrs by scintillation proximity assay; format: cell-based, HEK293
Procedure, shortened: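 Membranes from QBI-HEK 293A cells stably expressing mouse TP receptor. Cells were harvested in PBS/1 mM EDTA, homogenized in 20 mM Hepes/1 mM EGTA/0.5 mM DTT with protease inhibitors, spun at 1000g and then 21 000 rpm, and the pellet resuspended in Hepes/EGTA/100 mM NaCl. Antagonist at 10 concentrations, 62.5 μg membrane, 100 μg PVT-WGA SPA beads and 20 nM [3H]SQ29,548 in 50 mM Tris, 4 mM CaCl2, 0.1% ascorbate, pH 7.5, 2 h at 25 °C.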

Thromboxane A2 receptor [4] = target: T2, Thromboxane A2 receptor
[5] = Dissociation constant, pKa of the compound by pH metric method; format: physicochemical
[6] = Octanol-phosphate buffer partition coefficient, log P of the compound by pH metric method; format: physicochemical
[7] = Lipophilicity, log D of the compound at pH 7.4 by pH metric method; format: physicochemical; conditions: buffer
[8] = Solubility of the compound in acetonitrile at 10 uM after 2 hrs by spectrophotometry; format: physicochemical

Structure (SMILES)	Kd (Thromboxane A2 receptor [2])	Kd (Thromboxane A2 receptor [3])	IC50 (Thromboxane A2 receptor [4])	pKa [5]	logP [6]	logD [7]	solubility [8]	other results
CC1=C(O)CC(Cc2ccc(Br)cc2)C1=O (centres undefined)	–	–	–	4.24	3.28	0.11	soluble	–
Brc1ccc(Cc2nn[nH]n2)cc1	–	–	–	4.62	2.21	-0.42	soluble	–
O=S(=O)(NCCc1cccc(CCc2nnn[nH]2)c1)c1ccc(Cl)cc1	331 nM	19 nM	64 nM	–	–	–	–	IC50 (Thromboxane A2 receptor [1]): 8 nM
O=C1CCC(O)=C1Cc1ccc(Br)cc1	–	–	–	4.2	3.01	-0.19	soluble	–
O=C1C=C(O)CC1Cc1ccc(Br)cc1 (centres undefined)	–	–	–	3.96	3.02	-0.42	soluble	–
O=C(O)CCc1ccc(Br)cc1	–	–	–	4.33	3	0.01	soluble	–
O=C1C=C(O)CC1	–	–	–	4.2	–	–	–	–
CC1=C(O)CCC1=O	–	–	–	4.47	–	–	–	–

Now from value to molecule, other results behind:

Kd (Thromboxane A2 receptor [2])	Kd (Thromboxane A2 receptor [3])	IC50 (Thromboxane A2 receptor [4])	pKa [5]	logP [6]	logD [7]	solubility [8]	Structure (SMILES)	other results
359 nM	17 nM	377 nM	–	–	–	–	O=c1c(O)c(NCc2cccc(CCNS(=O)(=O)c3ccc(Cl)cc3)c2)c1=O	IC50 (Thromboxane A2 receptor [1]): 91 nM
–	–	> 10000 nM	–	–	–	–	O=C1CCC(O)=C1CCc1cccc(CCNS(=O)(=O)c2ccc(Cl)cc2)c1	–
–	–	> 10000 nM	–	–	–	–	CC1=C(OCC(C)C)CC(Cc2cccc(CCNS(=O)(=O)c3ccc(Cl)cc3)c2)C1=O (centres undefined)	–
–	26 nM	–	–	–	–	–	O=C(O)CCc1cccc(CCNS(=O)(=O)c2ccc(Cl)cc2)c1	–
11400 nM	1200 nM	> 10000 nM	–	–	–	–	O=C1CCC(O)=C1Cc1cccc(CCNS(=O)(=O)c2ccc(Cl)cc2)c1	–
203 nM	11 nM	–	–	–	–	–	O=C1C=C(O)C(Cc2cccc(CCNS(=O)(=O)c3ccc(Cl)cc3)c2)C1 (centres undefined)	–
328 nM	26 nM	–	–	–	–	–	CC1=C(O)C(Cc2cccc(CCNS(=O)(=O)c3ccc(Cl)cc3)c2)CC1=O (centres undefined)	–
> 10000 nM	10000 nM	15100 nM	–	–	–	–	O=S(=O)(NCCc1cccc(CCCO)c1)c1ccc(Cl)cc1	IC50 (Thromboxane A2 receptor [1]): 1630 nM
